From ChEMBL document CHEMBL1649230, “Aryl rhodanines specifically inhibit staphylococcal and enterococcal biofilm formation” (Antimicrob Agents Chemother, 2009) come the findings set out here.

Activity calls are given as the source filed them. The calls are words filed in the database; no cut-off is given here.

The test system of assay [1] is Enterococcus faecalis. Put plainly: Antimicrobial activity against vancomycin-resistant Enterococcus faecalis isolate F177 on medical grade silicone disk assessed as inhibition of bacterial biofilm after 18 hrs by broth microdilution method. In kind it is functional. The procedure, abridged: (§1)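 Medical-grade silicone disks glued to 24-well plate bottoms. Compound added to a 1:100 overnight-culture inoculum (0.5× TSB, 1% glucose) at 2% DMSO final; ≥3 wells each, ~18 h at 37°C. Washed with water, heat-fixed 60°C 60 min, stained with 0.06% crystal violet, eluted with 30% acetic acid, OD600 read. Repeated ≥3 times.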
On the technique in general: In broth dilution the organism is exposed to a series of concentrations in liquid medium.

Assay [2] relates to Staphylococcus aureus. The experiment in a line: Antimicrobial activity against community acquired methicillin-resistant Staphylococcus aureus isolate 43349 assessed as inhibition of bacterial biofilm after 18 hrs by broth microdilution method. In kind it is functional. In outline:
(§2)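 Biofilm MBIC on tissue culture-treated polystyrene 96-well plates. Twofold dilutions, 0.2 to 100 μM final, with 2% DMSO final. Inoculum was an overnight culture diluted 1:100 (~5 × 10^6 cells/well) in 0.5× TSB plus 1% glucose, grown 18 h at 37°C. Wells washed, heat-fixed 60°C 60 min, stained with 0.06% crystal violet, OD600 read. MBIC is the lowest concentration giving ≥80% inhibition versus untreated; geometric mean of ≥3 experiments.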

Assay [3] deals with Staphylococcus epidermidis. Put plainly: Antimicrobial activity against methicillin-resistant Staphylococcus epidermidis GTC 18972 assessed as inhibition of bacterial biofilm after 18 hrs by broth microdilution method. It counts as functional. The procedure, abridged:
as §2

The test system of assay [4] is Enterococcus faecalis. Put plainly: Antimicrobial activity against vancomycin-resistant Enterococcus faecalis isolate F217 assessed as inhibition of bacterial biofilm after 18 hrs by broth microdilution method. It counts as functional. In outline:
as §2

The test system of assay [5] is Staphylococcus aureus. Put plainly: Antimicrobial activity against Staphylococcus aureus ATCC 35556 on medical grade silicone disk assessed as inhibition of bacterial biofilm after 18 hrs by broth microdilution method. In kind it is functional, organism-based.
In assay [6] the test system is Staphylococcus epidermidis. Put plainly: Antimicrobial activity against Staphylococcus epidermidis ATCC 35984 on medical grade silicone disk assessed as inhibition of bacterial biofilm after 18 hrs by broth microdilution method. In kind it is functional. In outline:
as §1

Assay [7] relates to Enterococcus faecalis. Put plainly: Antimicrobial activity against vancomycin-resistant Enterococcus faecalis isolate F217 on medical grade silicone disk assessed as inhibition of bacterial biofilm after 18 hrs by broth microdilution method. In kind it is functional. In outline: as §1
The test system of assay [8] is Enterococcus faecalis. The experiment in a line: Antimicrobial activity against vancomycin-resistant Enterococcus faecalis isolate F317 on medical grade silicone disk assessed as inhibition of bacterial biofilm after 18 hrs by broth microdilution method. It counts as functional. In outline:
as §1

Assay [9] concerns Staphylococcus aureus. The experiment in a line: Antimicrobial activity against Staphylococcus aureus ATCC 35556 assessed as inhibition of planktonic cell growth at 8 times MBIC. In kind it is functional, organism-based.
In assay [10] the test system is Staphylococcus aureus. Put plainly: Antimicrobial activity against Staphylococcus aureus ATCC 35556 assessed as inhibition of bacterial biofilm formation at 4 times MBIC measured after 4 hrs. In kind it is functional, organism-based.
The test system of assay [11] is Staphylococcus aureus. The experiment in a line: Antimicrobial activity against Staphylococcus aureus ATCC 35556 assessed as inhibition of bacterial biofilm formation at 4 times MBIC measured after 6 hrs. It counts as functional, organism-based.
Assay [12] relates to Staphylococcus aureus. The experiment in a line: Antimicrobial activity against Staphylococcus aureus ATCC 35556 assessed as inhibition of primary adhesion of bacterial biofilm to polystyrene surface under static condition at 0.5 times MBIC after 30 mins by fluorescence emission using BaclLight Live Dead stain. In kind it is functional, organism-based. In outline:
(§3)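 Mid-log S. aureus ATCC 35556 (OD600 0.5) grown in TSB at 37°C, washed, resuspended in PBS. Compound added (0× to 8× MBIC, 2% DMSO). Suspension placed on tissue culture-treated polystyrene or PVC 96-well plates (eight wells per level) or silicone disks in 24-well plates (three wells). Incubated 30 min at 37°C, then washed. BacLight Live/Dead fluorescence read (ex 485, em 530 nm). Result given as fraction adherent versus untreated.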

The test system of assay [13] is Staphylococcus aureus. The experiment in a line: Antimicrobial activity against Staphylococcus aureus ATCC 35556 assessed as inhibition of primary adhesion of bacterial biofilm to PVC surface under static condition at 4 times MBIC after 30 mins by fluorescence emission using BaclLight Live Dead stain. It counts as functional, organism-based. The procedure, abridged:
as §3

Assay [14] deals with Staphylococcus aureus. Put plainly: Antimicrobial activity against Staphylococcus aureus ATCC 35556 assessed as inhibition of primary adhesion of bacterial biofilm to silicone disk under static condition at MBIC after 30 mins by fluorescence emission using BaclLight Live Dead stain. In kind it is functional, organism-based. In outline:
as §3

The test system of assay [15] is Staphylococcus aureus. The experiment in a line: Antimicrobial activity against Staphylococcus aureus ATCC 35556 assessed as inhibition of primary adhesion of bacterial biofilm to silicone disk surface under static condition at 4 times MBIC after 30 mins by fluorescence emission using BaclLight Live Dead stain. It counts as functional, organism-based. The procedure, abridged:
as §3

In assay [16] the test system is Staphylococcus aureus. Put plainly: Inhibition of […] of Staphylococcus aureus ATCC 35556 assessed as level of beta-galactosidase activity at 8 times MBIC by Miller assay. In kind it is functional, organism-based. The procedure, abridged:
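Stationary-phase autolysis used ATCC 35556 carrying pAJ22, inoculated 1:100 from overnight culture into TSB with 6 μg chloramphenicol/ml and varying compound. Cultures were shaken at 250 rpm, 37°C, for 96 h, sampling OD600 and cell-free supernatants over time. Released β-galactosidase in supernatants was assayed with o-nitrophenyl-β-d-galactopyranoside and reported in Miller units.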

For assay [17], the system named is Staphylococcus aureus. Put plainly: Antimicrobial activity against Staphylococcus aureus ATCC 35556 assessed as inhibition of primary adhesion of bacterial biofilm to polystyrene surface under static condition pretreated with compound MBIC for 30 mins measured after 30 mins by fluorescence emission using BaclLight Live Dead stain. In kind it is functional. The procedure, abridged:
(§4)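 PBS suspension of mid-log S. aureus ATCC 35556 exposed to compound in tubes for 30 min at 37°C. Cells centrifuged to remove free compound and resuspended in PBS at the original density. They were then placed on tissue culture-treated polystyrene for 30 min at 37°C. Wells washed, BacLight Live/Dead fluorescence read (ex 485, em 530 nm). Fraction adherent calculated versus untreated.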

Assay [18] deals with Staphylococcus aureus. Put plainly: Antimicrobial activity against Staphylococcus aureus ATCC 35556 assessed as inhibition of primary adhesion of bacterial biofilm to polystyrene surface under static condition pretreated with 4 times compound MBIC for 30 mins measured after 30 mins by fluorescence emission using BaclLight Live Dead stain. In kind it is functional. The procedure, abridged:
as §4

Assay [19] has as its system Staphylococcus aureus. Put plainly: Antimicrobial activity against Staphylococcus aureus ATCC 35556 assessed as effect on protein synthesis at 15 ug/ml. It counts as functional, organism-based.
Assay [20] concerns Staphylococcus aureus. The experiment in a line: Antimicrobial activity against Staphylococcus aureus ATCC 35556 assessed as effect on protein synthesis at 30 ug/ml. In kind it is functional, organism-based.
The test system of assay [21] is Staphylococcus aureus. Put plainly: Antimicrobial activity against Staphylococcus aureus ATCC 35556 assessed as inhibition of primary adhesion of bacterial biofilm to silicone disk at MBIC after 30 mins by fluorescence emission using BaclLight Live Dead stain.
For assay [22], the system named is Staphylococcus aureus. Put plainly: Antimicrobial activity against community acquired methicillin-resistant Staphylococcus aureus isolate 35392 assessed as inhibition of bacterial biofilm after 18 hrs by broth microdilution method. In kind it is functional. The procedure, abridged: as §2
For assay [23], the system named is Enterococcus faecalis. Put plainly: Antimicrobial activity against vancomycin-resistant Enterococcus faecalis isolate F177 assessed as inhibition of bacterial biofilm after 18 hrs by broth microdilution method. It counts as functional. In outline:
as §2

The subject of assay [24] is Staphylococcus aureus. Put plainly: Antimicrobial activity against community acquired methicillin-resistant Staphylococcus aureus isolate 24102 assessed as inhibition of bacterial biofilm after 18 hrs by broth microdilution method. In kind it is functional. In outline:
as §2

The subject of assay [25] is Staphylococcus aureus. The experiment in a line: Antimicrobial activity against community acquired methicillin-resistant Staphylococcus aureus isolate 27687 assessed as inhibition of bacterial biofilm after 18 hrs by broth microdilution method. It counts as functional. In outline:
as §2

Assay [26] concerns Staphylococcus aureus. The experiment in a line: Antimicrobial activity against community acquired methicillin-resistant Staphylococcus aureus isolate 33548 assessed as inhibition of bacterial biofilm after 18 hrs by broth microdilution method. It counts as functional. In outline: as §2
Assay [27] relates to Enterococcus faecalis. Put plainly: Antimicrobial activity against Enterococcus faecalis ATCC 51299 on medical grade silicone disk assessed as inhibition of bacterial biofilm after 18 hrs by broth microdilution method. It counts as functional.

Take `CCOc1cc(/C=C2\SC(=S)N(c3ccc(F)cc3)C2=O)ccc1O`: the MBIC90 result in the assay with Enterococcus faecalis [1] is “>=100 uM”; in assay [6] it was 42 µM; with Enterococcus faecalis [7], “>=100 uM”; in the assay with Enterococcus faecalis [8], “>=100 uM”. Further, the figures for the MBIC (in the assay on Staphylococcus aureus [2]; in [3]; in the assay on Enterococcus faecalis [4]) were 35.4 µM, 21 µM and 12.5 µM, respectively. Moreover, the Activity result in the assay with Staphylococcus aureus [5] is “Dose-dependent effect”. Also, the inhibition result in the assay on Staphylococcus aureus [9], in the assay with Staphylococcus aureus [16], with Staphylococcus aureus [19] and with Staphylococcus aureus [20] was “inactive” in each case. The inhibition entry in the assay with Staphylococcus aureus [10], in the assay on Staphylococcus aureus [11], in the assay with Staphylococcus aureus [12], in the assay with Staphylococcus aureus [13], with Staphylococcus aureus [14] and in the assay on Staphylococcus aureus [15] was “Active” in each case. Further, the inhibition entry in the assay on Staphylococcus aureus [21] was “Active”. The “inhibition (INH)” value in the assay with Staphylococcus aureus [17] and in the assay with Staphylococcus aureus [18] was “>=80%” in each case.
As for `CCOc1cc(/C=C2\SC(=S)N(c3cccnc3)C2=O)ccc1O`, the figures for the MBIC in the assay on Staphylococcus aureus [22], in the assay on Enterococcus faecalis [23] and in the assay on Staphylococcus aureus [24] were 25 µM, 19.8 µM and 19.8 µM, respectively. The inhibition entry in the assay with Staphylococcus aureus [12], with Staphylococcus aureus [13], in the assay on Staphylococcus aureus [14] and in the assay on Staphylococcus aureus [15] was “Active” each time. The “inhibition (INH)” value with Staphylococcus aureus [17] and in the assay with Staphylococcus aureus [18] was “>=80%” each time. The inhibition entry in the assay with Staphylococcus aureus [19] and in the assay on Staphylococcus aureus [20] was “inactive” in each case.
For `C=CCOc1cc(/C=C2\SC(=S)N(c3ccc(F)cc3)C2=O)ccc1O`, the MBIC was found to be 39.7 µM in the assay on Staphylococcus aureus [22], 50 µM in the assay on Staphylococcus aureus [25], 100 µM in the assay on Staphylococcus aureus [24] and 31.5 µM in the assay with Staphylococcus aureus [26]. In addition, the MBIC90 in the assay with Enterococcus faecalis [27] was determined as 100 µM.
For `CCOc1cc(/C=C2\SC(=S)N(c3cccc(F)c3)C2=O)ccc1O`, the MBIC90 result in the assay on Enterococcus faecalis [1], with Enterococcus faecalis [7] and in the assay with Enterococcus faecalis [8] was “>=100 uM” throughout. Besides, the MBIC with Staphylococcus aureus [26] was 35.4 µM; with Enterococcus faecalis [4], 29.7 µM.
